The source made the active and inactive calls. No cut-off for these calls is given here.
Columns and labels:
[1] = target: Vascular endothelial growth factor receptor 1 (Homo sapiens, UniProt P17948); assay: Inhibition of Flt1 (unknown origin)
[2] = target: Phosphatidylinositol 4,5-bisphosphate 3-kinase catalytic subunit beta isoform (Homo sapiens, UniProt P42338); assay: Inhibition of PI3Kbeta (unknown origin)
[3] = target: Dual specificity tyrosine-phosphorylation-regulated kinase 2 (Homo sapiens, UniProt Q92630); assay: Inhibition of DYRK2 (unknown origin)
Chain of Dual specificity tyrosine-phosphorylation-regulated kinase 2 (Q92630 whole entry): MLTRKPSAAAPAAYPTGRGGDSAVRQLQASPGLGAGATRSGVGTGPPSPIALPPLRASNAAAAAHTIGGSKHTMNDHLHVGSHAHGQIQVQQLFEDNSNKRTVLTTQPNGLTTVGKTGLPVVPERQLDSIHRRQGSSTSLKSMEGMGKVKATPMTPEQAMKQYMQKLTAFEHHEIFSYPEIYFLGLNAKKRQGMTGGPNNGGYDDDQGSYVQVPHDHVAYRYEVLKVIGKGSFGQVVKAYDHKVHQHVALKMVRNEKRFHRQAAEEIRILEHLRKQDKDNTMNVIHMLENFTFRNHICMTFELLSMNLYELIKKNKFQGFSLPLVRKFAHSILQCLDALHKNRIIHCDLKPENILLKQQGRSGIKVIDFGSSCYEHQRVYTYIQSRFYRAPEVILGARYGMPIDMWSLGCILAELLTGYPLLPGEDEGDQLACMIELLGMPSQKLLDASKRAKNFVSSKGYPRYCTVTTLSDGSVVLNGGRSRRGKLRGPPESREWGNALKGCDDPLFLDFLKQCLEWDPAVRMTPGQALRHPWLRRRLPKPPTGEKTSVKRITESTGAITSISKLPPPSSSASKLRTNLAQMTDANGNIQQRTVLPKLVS

[4] = target: Tyrosine-protein kinase HCK (Homo sapiens, UniProt P08631); assay: Inhibition of Hck (unknown origin)
Chain of Tyrosine-protein kinase HCK (P08631 whole entry): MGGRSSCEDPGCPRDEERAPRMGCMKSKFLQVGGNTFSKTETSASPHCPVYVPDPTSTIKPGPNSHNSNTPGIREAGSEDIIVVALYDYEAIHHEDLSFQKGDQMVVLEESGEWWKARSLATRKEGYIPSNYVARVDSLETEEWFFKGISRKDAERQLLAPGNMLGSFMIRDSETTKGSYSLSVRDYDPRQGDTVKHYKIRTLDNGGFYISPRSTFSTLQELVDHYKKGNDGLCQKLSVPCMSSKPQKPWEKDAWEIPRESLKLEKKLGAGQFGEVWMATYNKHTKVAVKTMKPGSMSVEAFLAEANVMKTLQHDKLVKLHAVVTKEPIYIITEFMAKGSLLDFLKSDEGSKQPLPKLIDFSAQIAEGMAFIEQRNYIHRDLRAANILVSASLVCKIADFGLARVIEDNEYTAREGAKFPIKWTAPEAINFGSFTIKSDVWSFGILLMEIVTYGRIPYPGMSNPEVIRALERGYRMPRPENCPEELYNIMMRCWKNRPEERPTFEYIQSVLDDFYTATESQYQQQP

[5] = target: Calcium/calmodulin-dependent protein kinase type II subunit alpha (Homo sapiens, UniProt Q9UQM7); assay: Inhibition of CamK2a (unknown origin)
[6] = target: Tyrosine-protein kinase BTK (Homo sapiens, UniProt Q06187); assay: Inhibition of Btk (unknown origin)
Chain of Tyrosine-protein kinase BTK (Q06187 whole entry): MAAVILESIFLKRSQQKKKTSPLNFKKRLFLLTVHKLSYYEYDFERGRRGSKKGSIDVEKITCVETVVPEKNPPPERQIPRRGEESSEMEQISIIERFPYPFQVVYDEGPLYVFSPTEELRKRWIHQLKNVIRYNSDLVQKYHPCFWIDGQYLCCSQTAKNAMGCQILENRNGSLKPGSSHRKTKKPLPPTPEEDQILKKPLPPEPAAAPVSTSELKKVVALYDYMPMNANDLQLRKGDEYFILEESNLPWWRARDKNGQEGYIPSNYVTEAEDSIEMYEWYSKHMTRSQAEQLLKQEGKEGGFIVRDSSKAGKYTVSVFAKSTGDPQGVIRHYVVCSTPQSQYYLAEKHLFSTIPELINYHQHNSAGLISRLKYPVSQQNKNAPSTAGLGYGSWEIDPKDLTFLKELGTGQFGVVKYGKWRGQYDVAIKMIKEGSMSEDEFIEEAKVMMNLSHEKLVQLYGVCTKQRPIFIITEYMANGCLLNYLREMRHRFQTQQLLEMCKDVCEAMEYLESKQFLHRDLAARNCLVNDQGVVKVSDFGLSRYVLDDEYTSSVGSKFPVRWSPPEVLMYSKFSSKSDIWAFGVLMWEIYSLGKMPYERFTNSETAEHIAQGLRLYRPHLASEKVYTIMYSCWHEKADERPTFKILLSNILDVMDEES

[7] = system: FaDu; assay: Antitumor activity against human FaDu cells harboring SMAD4 del/TP53 R248L/CDKN2A mutant xenografted in mouse assessed as tumor growth inhibition at 5 mg/kg, po; type: functional; settings: read-out: TGI
Summary of the method: (§1)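 Single-agent dose ranging in human tumor xenograft mice at 2.5, 5 or 10 mg/kg oral. Tumor volume was measured by caliper as (L×W×W)/2. %TGI = 100×[1 − AUC(treatment/d)/AUC(vehicle/d)] from the fitted growth curve per dose group, relative to vehicle.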

[8] = target: BDNF/NT-3 growth factors receptor (Homo sapiens, UniProt Q16620); assay: Inhibition of TrkB (unknown origin)
[9] = system: LoVo; assay: Antitumor activity against human LoVo cells harboring KRAS G13D/CDKN2A P48L/FBXW7 R505C/MSH2/SMO G16_L17insLL/A324T/NF1 R1276Q/Y1607fs17/APC1114 mutant xenografted in mouse assessed as tumor growth inhibition at 10 mg/kg, po; type: functional; settings: read-out: TGI; summary of the method: as §1
[10] = system: DLD-1; assay: Antitumor activity against human DLD-1 cells harboring KRAS G13D/IDH1 G97D/SMO T640A/APC I1417 mutant xenografted in mouse assessed as tumor growth inhibition at 5 mg/kg, po; type: functional; settings: read-out: TGI; summary of the method: as §1
[11] = system: A2058; assay: Antitumor activity against human A2058 cells harboring BRAF V600E/PTEN deletion mutant xenografted in mouse assessed as decrease in tumor volume at 1.5 mg/kg, po administered once daily for 21 days in presence of GDC-0980 by digital calipers analysis; type: functional, organism-based; settings: time 21.0 day
[12] = Antitumor activity against human A2058-X1 cells harboring BRAF V600E/PTEN L112Q/V175/TP53 V274F mutant xenografted in mouse assessed as tumor growth inhibition at 5 mg/kg, po; type: functional; settings: A2058-X1, read-out: TGI; summary of the method: as §1
[13] = system: Hs-578T; assay: Antiproliferative activity against human Hs-578T cells assessed as reduction in cell viability incubated for 96 hrs in presence of 4-(2-(1H-indazol-4-yl)-6-((4-(methylsulfonyl)piperazin-1-yl)methyl)thieno[3,2-d]pyrimidin-4-yl)morpholine; type: functional, cell-based
[14] = system: A2058; assay: Antitumor activity against human A2058 cells harboring BRAF V600E/PTEN deletion mutant xenografted in mouse assessed as suppression of AKT phosphorylation at 15 mg/kg, po administered every third day for 21 days and measured after 72 hrs post dose by Western blot analysis; type: functional, organism-based; settings: time 576.0 hrs
[15] = target: Ephrin type-B receptor 4 (Homo sapiens, UniProt P54760); assay: Inhibition of EphB4 (unknown origin)
Chain of Ephrin type-B receptor 4 (P54760 whole entry): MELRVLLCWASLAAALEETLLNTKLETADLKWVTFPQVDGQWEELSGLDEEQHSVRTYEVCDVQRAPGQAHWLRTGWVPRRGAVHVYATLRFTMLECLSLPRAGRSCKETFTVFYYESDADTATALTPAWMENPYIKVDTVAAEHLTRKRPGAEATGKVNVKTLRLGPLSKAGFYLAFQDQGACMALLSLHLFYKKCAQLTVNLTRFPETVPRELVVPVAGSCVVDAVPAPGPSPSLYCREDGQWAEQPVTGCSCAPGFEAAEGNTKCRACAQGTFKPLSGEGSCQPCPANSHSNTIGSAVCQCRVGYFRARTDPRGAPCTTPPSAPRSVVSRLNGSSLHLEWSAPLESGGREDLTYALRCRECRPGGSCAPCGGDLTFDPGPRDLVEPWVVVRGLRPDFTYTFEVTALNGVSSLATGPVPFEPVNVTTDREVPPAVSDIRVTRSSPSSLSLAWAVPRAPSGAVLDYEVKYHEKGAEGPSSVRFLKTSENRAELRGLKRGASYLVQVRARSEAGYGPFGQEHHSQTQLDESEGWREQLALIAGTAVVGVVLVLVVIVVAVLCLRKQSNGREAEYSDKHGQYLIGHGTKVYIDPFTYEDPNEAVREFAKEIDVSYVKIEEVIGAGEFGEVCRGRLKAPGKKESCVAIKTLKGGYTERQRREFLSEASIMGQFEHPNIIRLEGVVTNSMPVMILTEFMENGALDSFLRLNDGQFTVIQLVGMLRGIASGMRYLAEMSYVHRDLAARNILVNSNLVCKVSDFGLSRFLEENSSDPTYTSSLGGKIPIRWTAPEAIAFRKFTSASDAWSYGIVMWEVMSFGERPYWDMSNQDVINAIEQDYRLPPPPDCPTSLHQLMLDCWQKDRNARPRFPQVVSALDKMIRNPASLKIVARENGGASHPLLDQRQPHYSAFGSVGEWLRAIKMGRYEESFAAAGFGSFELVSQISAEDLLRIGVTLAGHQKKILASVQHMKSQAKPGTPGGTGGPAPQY

[16] = target: Protein kinase C gamma type (Homo sapiens, UniProt P05129); assay: Inhibition of PKCg (unknown origin)
[17] = system: 537-mel; assay: Antitumor activity against human 537-mel cells harboring PTEN null mutation xenografted in mouse assessed as tumor growth inhibition at 10 mg/kg, po; type: functional; settings: read-out: TGI
Summary of the method: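 Mice carrying human tumor xenografts dosed orally once daily for 21 consecutive days. Tumor volume measured by calipers as (L×W×W)/2. %TGI = 100×[1 − AUC(treatment/day)/AUC(vehicle/day)], using the area under the fitted growth curve relative to vehicle.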

[18] = system: HCT-116; assay: Antitumor activity against human HCT-116 cells harboring KRAS G13D/PIK3CA […]/CTNNB1 S45del/CDKN2A G23fs mutant xenografted in mouse assessed as tumor growth inhibition at 10 mg/kg, po; type: functional; settings: read-out: TGI; summary of the method: as §1
[19] = system: NCI-H2122; assay: Antitumor activity against human NCI-H2122 cells xenografted in mouse assessed as reduction in ERK phosphorylation at 1 to 10 mg/kg, po administered for 3 days and measured at 24 hrs by Western blot analysis; type: functional; parameters: scale not given: the % may be the effect or the level left; settings: time 96 hrs
Summary of the method: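 NCI-H2122 xenograft mice received 3 daily oral doses of 1, 3, 5 or 10 mg/kg. Tumors were collected 2, 8 and 24 h after the last dose, pulverized on dry ice and lysed. Lysates were run on 4–12% SDS-PAGE and transferred to nitrocellulose. p-ERK1/2 and t-ERK1/2 bands were quantified on an Odyssey imager and expressed relative to vehicle-treated mice (0 h).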

[20] = system: NCI-H69; assay: Antitumor activity against human NCI-H69 cells harboring RBI E748/PK3CA G106_R108/TP53 E171 mutant xenografted in mouse assessed as tumor growth inhibition at 5 mg/kg, po; type: functional; settings: read-out: TGI
Summary of the method: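 Human tumor xenografts in mice were dosed orally at the indicated mg/kg. Tumor volume was measured with calipers as (L×W×W)/2. %TGI = 100 × [1 − (AUC treatment/d)/(AUC vehicle/d)], using the area under the fitted tumor-growth curve per day for each dose group relative to vehicle.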

[21] = system: 888-mel; assay: Induction of apoptosis in human 888-mel cells assessed as increase in cleaved PARP level preincubated with compound for 24 hrs followed by compound washout and measured after 2 hrs in presence of 4-(2-(1H-indazol-4-yl)-6-((4-(methylsulfonyl)piperazin-1-yl)methyl)thieno[3,2-d]pyrimidin-4-yl)morpholine by immunoblotting analysis; type: functional, cell-based
Summary of the method: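 The medium was then exchanged to remove compound. Lysates were prepared 2 and 24 h after washout and immunoblotted for cleaved PARP, p-AKT and p-ERK using HRP secondary antibody and ECL.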

[22] = target: Serine/threonine-protein kinase D2 (Homo sapiens, UniProt Q9BZL6); assay: Inhibition of PKD2 (unknown origin)
Chain of Serine/threonine-protein kinase D2 (Q9BZL6 whole entry): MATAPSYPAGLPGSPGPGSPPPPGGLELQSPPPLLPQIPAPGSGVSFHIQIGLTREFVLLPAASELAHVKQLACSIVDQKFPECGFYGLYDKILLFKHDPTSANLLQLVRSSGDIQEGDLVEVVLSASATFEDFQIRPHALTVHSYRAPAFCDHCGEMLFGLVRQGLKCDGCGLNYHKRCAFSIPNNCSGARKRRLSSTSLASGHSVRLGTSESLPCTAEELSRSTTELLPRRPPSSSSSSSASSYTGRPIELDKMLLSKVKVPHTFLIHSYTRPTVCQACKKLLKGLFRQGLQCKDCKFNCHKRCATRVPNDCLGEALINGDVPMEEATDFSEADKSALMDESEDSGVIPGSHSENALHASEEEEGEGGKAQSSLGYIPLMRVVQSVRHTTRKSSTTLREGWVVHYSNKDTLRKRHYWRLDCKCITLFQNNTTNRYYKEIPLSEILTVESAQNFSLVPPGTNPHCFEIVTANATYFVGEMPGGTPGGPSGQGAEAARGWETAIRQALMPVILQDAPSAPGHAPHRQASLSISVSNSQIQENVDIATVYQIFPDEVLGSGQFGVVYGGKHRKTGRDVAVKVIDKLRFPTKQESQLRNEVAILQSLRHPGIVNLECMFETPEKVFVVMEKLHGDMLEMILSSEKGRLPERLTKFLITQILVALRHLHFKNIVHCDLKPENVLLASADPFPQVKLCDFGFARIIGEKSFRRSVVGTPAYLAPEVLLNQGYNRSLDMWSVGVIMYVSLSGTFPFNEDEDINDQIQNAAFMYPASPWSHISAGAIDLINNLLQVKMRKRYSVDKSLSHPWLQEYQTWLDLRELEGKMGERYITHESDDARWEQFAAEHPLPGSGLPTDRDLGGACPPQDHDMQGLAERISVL

[23] = target: Serine/threonine-protein kinase Chk1 (Homo sapiens, UniProt O14757); assay: Inhibition of CHK1 (unknown origin)
[24] = system: EBC-1; assay: Antitumor activity against human EBC-1 cells harboring MET amp and EGFR G719S/L858R mutant xenografted in mouse assessed as tumor growth inhibition at 10 mg/kg, po; type: functional; settings: read-out: TGI; summary of the method: as §1
[25] = target: Macrophage-stimulating protein receptor (Homo sapiens, UniProt Q04912); assay: Inhibition of RON (unknown origin)
[26] = target: Serine/threonine-protein kinase 10 (Homo sapiens, UniProt O94804); assay: Inhibition of LOK (unknown origin)
[27] = system: NCI-H2122; assay: Antitumor activity against human NCI-H2122 cells xenografted in mouse assessed as tumor growth inhibition at 20 mg/kg, po administered once a day for 21 days in presence of 4-(2-(1H-indazol-4-yl)-6-((4-(methylsulfonyl)piperazin-1-yl)methyl)thieno[3,2-d]pyrimidin-4-yl)morpholine; type: functional; settings: NCI-H2122, 504 h, time 21 day, read-out: TGI
Summary of the method: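 Mice bearing NCI-H2122 xenografts were given MEK inhibitor, PI3K inhibitor, or both, orally once daily for 21 consecutive days at the doses labeled. Caliper tumor volumes were calculated as (L×W×W)/2. %TGI was derived from the AUC of the fitted growth curve per day relative to vehicle.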

Chain of Vascular endothelial growth factor receptor 1 (P17948 whole entry, canonical isoform): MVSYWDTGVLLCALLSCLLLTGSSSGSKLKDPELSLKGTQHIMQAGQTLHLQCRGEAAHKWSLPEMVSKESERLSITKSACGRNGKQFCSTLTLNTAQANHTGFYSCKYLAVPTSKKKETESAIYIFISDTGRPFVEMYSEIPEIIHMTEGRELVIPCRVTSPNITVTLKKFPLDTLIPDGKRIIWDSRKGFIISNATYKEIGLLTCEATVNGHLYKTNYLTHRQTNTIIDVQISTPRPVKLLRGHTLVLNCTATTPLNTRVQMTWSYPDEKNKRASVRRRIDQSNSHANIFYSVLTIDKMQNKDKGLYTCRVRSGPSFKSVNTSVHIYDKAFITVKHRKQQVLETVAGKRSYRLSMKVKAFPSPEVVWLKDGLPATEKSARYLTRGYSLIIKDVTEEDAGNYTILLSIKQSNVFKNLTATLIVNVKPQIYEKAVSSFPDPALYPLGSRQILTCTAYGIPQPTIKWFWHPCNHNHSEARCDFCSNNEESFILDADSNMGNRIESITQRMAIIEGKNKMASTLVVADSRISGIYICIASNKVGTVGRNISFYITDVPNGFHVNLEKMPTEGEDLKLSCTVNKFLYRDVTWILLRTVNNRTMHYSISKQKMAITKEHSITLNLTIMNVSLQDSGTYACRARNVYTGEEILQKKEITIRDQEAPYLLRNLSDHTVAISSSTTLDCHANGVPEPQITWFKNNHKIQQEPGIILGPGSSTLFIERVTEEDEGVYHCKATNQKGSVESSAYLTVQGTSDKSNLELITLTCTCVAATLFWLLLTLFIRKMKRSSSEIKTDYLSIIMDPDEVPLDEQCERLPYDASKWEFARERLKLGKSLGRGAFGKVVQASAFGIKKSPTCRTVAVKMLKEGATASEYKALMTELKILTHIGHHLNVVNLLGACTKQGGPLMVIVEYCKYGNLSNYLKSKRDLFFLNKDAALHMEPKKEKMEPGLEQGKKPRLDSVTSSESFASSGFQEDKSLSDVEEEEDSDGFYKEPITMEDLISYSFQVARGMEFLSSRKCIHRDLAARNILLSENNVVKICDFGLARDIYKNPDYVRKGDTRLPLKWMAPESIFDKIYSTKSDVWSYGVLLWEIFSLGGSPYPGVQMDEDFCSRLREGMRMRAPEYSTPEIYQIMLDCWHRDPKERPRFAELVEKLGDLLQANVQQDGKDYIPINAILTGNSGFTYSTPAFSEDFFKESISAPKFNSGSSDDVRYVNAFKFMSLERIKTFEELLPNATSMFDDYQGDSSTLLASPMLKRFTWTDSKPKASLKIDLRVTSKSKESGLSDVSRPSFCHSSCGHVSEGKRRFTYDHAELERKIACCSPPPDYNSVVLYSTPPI

O=C(c1ccc(F)c(F)c1Nc1ccc(I)cc1F)N1CC(O)([C@@H]2CCCCN2)C1 [COBIMETINIB]
IC50 [1]: > 10 µM
IC50 [2]: > 10 µM
IC50 [3]: > 10 µM
IC50 [4]: > 10 µM
IC50 [5]: > 10 µM
IC50 [6]: > 10 µM
inhibition in vivo at 5 mg/kg [7]: 94%
IC50 [8]: > 10 µM
inhibition in vivo at 10 mg/kg [9]: 98%
inhibition in vivo at 5 mg/kg [10]: 50.2%
Activity [11]: Active
inhibition in vivo at 5 mg/kg [12]: 45%
Activity [13]: inactive
Activity [14]: Active
IC50 [15]: > 10 µM
IC50 [16]: > 10 µM
inhibition in vivo at 10 mg/kg [17]: 96%
inhibition in vivo at 10 mg/kg [18]: 84.5%
Activity [19]: 73%
inhibition in vivo at 5 mg/kg [20]: 21%
Activity [21]: inactive
IC50 [22]: > 10 µM
IC50 [23]: > 10 µM
inhibition in vivo at 10 mg/kg [24]: 40%
IC50 [25]: > 10 µM
IC50 [26]: > 10 µM
inhibition in vivo at 20 mg/kg [27]: 87%

From ChEMBL document CHEMBL5678805, “Intermittent administration of MEK inhibitor GDC-0973 plus PI3K inhibitor GDC-0941 triggers robust apoptosis and tumor growth inhibition” (Cancer Res, 2012)
